# Test results: ChEMBL document CHEMBL5303300, “EUbOPEN Chemogenomics Library - Multiplex” (2023)
# Values joined by “and” are separate entries in the source; they are usually repeats but may differ in a detail not shown here. Equal entries are not always repeated.
# System: U2OS
# Assay: Multiplex assay against U2OS
# Format: toxicity, cell-based
# Conditions: human, number of replicates 2
# Method in brief: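 At seeding, live cells were stained with Hoechst33342, BioTracker Green Microtubule Cytoskeleton Dye, MitoTracker Red and Annexin V Alexa Fluor 680. After compound addition they were imaged on a CQ1 microscope at 37°C and 5% CO2, and CellPathfinder machine-learning gating sorted them into Hoechst high-intensity objects or normal cells, with normal cells further split into healthy, pyknosed or fragmented nuclei and pyknosed cells into mitotic or apoptotic. Tubulin, mitochondrial-mass and membrane-permeability phenotypes are given as per cents of cells with healthy nuclei.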
# [1] = 12 h, 1 µM, compound concentration 1 uM
# [2] = 12 h, 10 µM, compound concentration 10 uM
# [3] = 24 h, 1 µM, compound concentration 1 uM
# [4] = 24 h, 10 µM, compound concentration 10 uM
# [5] = 48 h, 1 µM, compound concentration 1 uM
# [6] = 48 h, 10 µM, compound concentration 10 uM
smiles,measurement,setting,value
COc1ccc(NC(=O)c2ccc(-c3ccc(-c4noc(C)n4)cc3C)cc2)cc1OCCN(C)C.Cl,Population Apoptotic (%),[1],40% and 45%
same,Population Healthy Nuclei (%),[1],61% and 83%
same,Population Hoechst High Intensity Objects (%),[1],0%
same,Population Membrane Permeable-Phenotype (%),[1],5% and 4%
same,Population Mitochondria Different-Phenotype (%),[1],5% and 13%
same,Population Mitotic Cells (%),[1],60% and 55%
same,Population Normal (%),[1],100%
same,Population Pyknosed Nuclei (%),[1],16% and 11%
same,Population Tubulin-Different-Phenotype (%),[1],36% and 40%
same,Population Apoptotic (%),[2],76% and 60%
same,Population Fragmented Nuclei (%),[2],10% and 23%
same,Population Healthy Nuclei (%),[2],43% and 51%
same,Population Hoechst High Intensity Objects (%),[2],1% and 0%
same,Population Membrane Permeable-Phenotype (%),[2],34% and 30%
same,Population Mitochondria Different-Phenotype (%),[2],67% and 85%
same,Population Mitotic Cells (%),[2],23% and 40%
same,Population Normal (%),[2],98% and 100%
same,Population Pyknosed Nuclei (%),[2],46% and 25%
same,Population Tubulin-Different-Phenotype (%),[2],93% and 100%
same,Population Apoptotic (%),[3],55% and 51%
same,Population Healthy Nuclei (%),[3],55% and 78%
same,Population Hoechst High Intensity Objects (%),[3],2% and 0%
same,Population Membrane Permeable-Phenotype (%),[3],5%
same,Population Mitochondria Different-Phenotype (%),[3],15% and 17%
same,Population Mitotic Cells (%),[3],44% and 48%
same,Population Normal (%),[3],97% and 99%
same,Population Pyknosed Nuclei (%),[3],25% and 15%
same,Population Tubulin-Different-Phenotype (%),[3],35% and 34%
same,Population Apoptotic (%),[4],63% and 86%
same,Population Fragmented Nuclei (%),[4],16% and 6%
same,Population Healthy Nuclei (%),[4],32%
same,Population Hoechst High Intensity Objects (%),[4],0%
same,Population Membrane Permeable-Phenotype (%),[4],58% and 79%
same,Population Mitochondria Different-Phenotype (%),[4],75% and 89%
same,Population Mitotic Cells (%),[4],36% and 13%
same,Population Normal (%),[4],100% and 99%
same,Population Pyknosed Nuclei (%),[4],51% and 61%
same,Population Tubulin-Different-Phenotype (%),[4],100% and 98%
same,Population Apoptotic (%),[5],77% and 72%
same,Population Fragmented Nuclei (%),[5],16% and 7%
same,Population Healthy Nuclei (%),[5],65% and 77%
same,Population Hoechst High Intensity Objects (%),[5],2% and 0%
same,Population Membrane Permeable-Phenotype (%),[5],6%
same,Population Mitochondria Different-Phenotype (%),[5],3% and 12%
same,Population Mitotic Cells (%),[5],22% and 27%
same,Population Normal (%),[5],98% and 100%
same,Population Pyknosed Nuclei (%),[5],18% and 15%
same,Population Tubulin-Different-Phenotype (%),[5],37% and 40%
same,Population Apoptotic (%),[6],95% and 98%
same,Population Fragmented Nuclei (%),[6],21% and 14%
same,Population Healthy Nuclei (%),[6],18% and 6%
same,Population Hoechst High Intensity Objects (%),[6],2% and 1%
same,Population Membrane Permeable-Phenotype (%),[6],85% and 92%
same,Population Mitochondria Different-Phenotype (%),[6],71% and 100%
same,Population Mitotic Cells (%),[6],4% and 1%
same,Population Normal (%),[6],97% and 98%
same,Population Pyknosed Nuclei (%),[6],59% and 79%
same,Population Tubulin-Different-Phenotype (%),[6],100% and 92%
CS(=O)(=O)c1ccc(NC(=O)c2cccc(COc3ccc(Br)cc3CNCCO)c2)c(Cl)c1.O=CO,Population Apoptotic (%),[1],80% and 76%
same,Population Fragmented Nuclei (%),[1],11%
same,Population Healthy Nuclei (%),[1],76% and 84%
same,Population Hoechst High Intensity Objects (%),[1],0%
same,Population Mitotic Cells (%),[1],20% and 24%
same,Population Apoptotic (%),[2],85% and 71%
same,Population Healthy Nuclei (%),[2],50% and 72%
same,Population Hoechst High Intensity Objects (%),[2],0%
same,Population Apoptotic (%),[3],50% and 79%
same,Population Fragmented Nuclei (%),[3],7% and 3%
same,Population Healthy Nuclei (%),[3],69% and 78%
same,Population Hoechst High Intensity Objects (%),[3],0%
same,Population Mitotic Cells (%),[3],50% and 20%
same,Population Apoptotic (%),[4],77%
same,Population Healthy Nuclei (%),[4],33% and 65%
same,Population Hoechst High Intensity Objects (%),[4],0%
same,Population Mitotic Cells (%),[4],46% and 22%
same,Population Apoptotic (%),[5],83% and 87%
same,Population Fragmented Nuclei (%),[5],7%
same,Population Healthy Nuclei (%),[5],67% and 79%
same,Population Hoechst High Intensity Objects (%),[5],0%
same,Population Apoptotic (%),[6],100% and 94%
same,Population Healthy Nuclei (%),[6],23% and 57%
same,Population Hoechst High Intensity Objects (%),[6],0%
same,Population Mitotic Cells (%),[6],0% and 5%
Cc1onc(-c2ccccc2Cl)c1C(=O)N(C)c1ccc(Cl)cc1,Population Apoptotic (%),[1],60% and 64%
same,Population Healthy Nuclei (%),[1],57% and 80%
same,Population Hoechst High Intensity Objects (%),[1],0%
same,Population Mitochondria Different-Phenotype (%),[1],20% and 0%
same,Population Mitotic Cells (%),[1],40% and 35%
same,Population Normal (%),[1],100%
same,Population Pyknosed Nuclei (%),[1],14% and 17%
same,Population Tubulin-Different-Phenotype (%),[1],65% and 85%
same,Population Apoptotic (%),[2],33% and 73%
same,Population Healthy Nuclei (%),[2],52% and 83%
same,Population Hoechst High Intensity Objects (%),[2],0%
same,Population Membrane Permeable-Phenotype (%),[2],0% and 4%
same,Population Mitochondria Different-Phenotype (%),[2],0%
same,Population Mitotic Cells (%),[2],66% and 26%
same,Population Normal (%),[2],100%
same,Population Pyknosed Nuclei (%),[2],13% and 12%
same,Population Tubulin-Different-Phenotype (%),[2],88% and 70%
same,Population Apoptotic (%),[3],50% and 45%
same,Population Healthy Nuclei (%),[3],72% and 85%
same,Population Hoechst High Intensity Objects (%),[3],0%
same,Population Mitochondria Different-Phenotype (%),[3],13% and 0%
same,Population Mitotic Cells (%),[3],50% and 54%
same,Population Normal (%),[3],100% and 99%
same,Population Pyknosed Nuclei (%),[3],10% and 12%
same,Population Tubulin-Different-Phenotype (%),[3],68% and 86%
same,Population Apoptotic (%),[4],22% and 41%
same,Population Healthy Nuclei (%),[4],67% and 85%
same,Population Hoechst High Intensity Objects (%),[4],0%
same,Population Membrane Permeable-Phenotype (%),[4],3%
same,Population Mitochondria Different-Phenotype (%),[4],1%
same,Population Mitotic Cells (%),[4],77% and 58%
same,Population Normal (%),[4],100%
same,Population Pyknosed Nuclei (%),[4],9% and 10%
same,Population Tubulin-Different-Phenotype (%),[4],77% and 73%
same,Population Apoptotic (%),[5],60% and 56%
same,Population Healthy Nuclei (%),[5],75% and 91%
same,Population Hoechst High Intensity Objects (%),[5],0%
same,Population Membrane Permeable-Phenotype (%),[5],8% and 2%
same,Population Mitochondria Different-Phenotype (%),[5],3% and 0%
same,Population Mitotic Cells (%),[5],40% and 43%
same,Population Normal (%),[5],100% and 99%
same,Population Pyknosed Nuclei (%),[5],6%
same,Population Tubulin-Different-Phenotype (%),[5],74% and 88%
same,Population Apoptotic (%),[6],30% and 56%
same,Population Healthy Nuclei (%),[6],76% and 89%
same,Population Hoechst High Intensity Objects (%),[6],0%
same,Population Membrane Permeable-Phenotype (%),[6],0% and 1%
same,Population Mitochondria Different-Phenotype (%),[6],0% and 2%
same,Population Mitotic Cells (%),[6],70% and 43%
same,Population Normal (%),[6],100%
same,Population Pyknosed Nuclei (%),[6],7% and 9%
same,Population Tubulin-Different-Phenotype (%),[6],88% and 82%
CS(=O)(=O)c1ccc(C(=O)Nc2cccc(COc3ccc(Br)cc3CN[C@H]3CCC[C@@H]3O)c2)c(Cl)c1.O=CO,Population Apoptotic (%),[1],50% and 70%
same,Population Healthy Nuclei (%),[1],78% and 79%
same,Population Hoechst High Intensity Objects (%),[1],0%
same,Population Normal (%),[1],100%
same,Population Apoptotic (%),[2],59% and 100%
same,Population Healthy Nuclei (%),[2],70% and 80%
same,Population Hoechst High Intensity Objects (%),[2],0%
same,Population Normal (%),[2],99% and 100%
same,Population Apoptotic (%),[3],87% and 73%
same,Population Healthy Nuclei (%),[3],71% and 82%
same,Population Hoechst High Intensity Objects (%),[3],0%
same,Population Normal (%),[3],100%
same,Population Apoptotic (%),[4],88% and 79%
same,Population Healthy Nuclei (%),[4],47% and 63%
same,Population Hoechst High Intensity Objects (%),[4],0%
same,Population Normal (%),[4],100% and 99%
same,Population Apoptotic (%),[5],44% and 86%
same,Population Healthy Nuclei (%),[5],80% and 83%
same,Population Hoechst High Intensity Objects (%),[5],0%
same,Population Normal (%),[5],100%
same,Population Apoptotic (%),[6],92%
same,Population Healthy Nuclei (%),[6],50% and 57%
same,Population Hoechst High Intensity Objects (%),[6],1% and 0%
same,Population Normal (%),[6],98% and 100%
CN(C)[C@H]1CC[C@H](Nc2ncc3ncnc(Nc4ccc(F)c(Cl)c4)c3n2)CC1,Population Fragmented Nuclei (%),[1],46% and 17%
same,Population Healthy Nuclei (%),[1],42% and 68%
same,Population Hoechst High Intensity Objects (%),[1],0%
same,Population Membrane Permeable-Phenotype (%),[1],4% and 1%
same,Population Mitochondria Different-Phenotype (%),[1],4% and 1%
same,Population Mitotic Cells (%),[1],100% and 64%
same,Population Normal (%),[1],100% and 99%
same,Population Pyknosed Nuclei (%),[1],10% and 14%
same,Population Tubulin-Different-Phenotype (%),[1],76% and 89%
same,Population Apoptotic (%),[2],6% and 13%
same,Population Fragmented Nuclei (%),[2],38% and 27%
same,Population Healthy Nuclei (%),[2],36%
same,Population Hoechst High Intensity Objects (%),[2],9% and 11%
same,Population Membrane Permeable-Phenotype (%),[2],7% and 2%
same,Population Mitochondria Different-Phenotype (%),[2],6% and 1%
same,Population Mitotic Cells (%),[2],93% and 86%
same,Population Normal (%),[2],90% and 88%
same,Population Pyknosed Nuclei (%),[2],25% and 35%
same,Population Tubulin-Different-Phenotype (%),[2],50% and 81%
same,Total Cell Count,[2],197 and 472
same,Population Apoptotic (%),[3],16% and 47%
same,Population Healthy Nuclei (%),[3],43% and 76%
same,Population Hoechst High Intensity Objects (%),[3],0%
same,Population Membrane Permeable-Phenotype (%),[3],0% and 3%
same,Population Mitochondria Different-Phenotype (%),[3],0% and 1%
same,Population Mitotic Cells (%),[3],83% and 52%
same,Population Normal (%),[3],100% and 99%
same,Population Pyknosed Nuclei (%),[3],9% and 11%
same,Population Tubulin-Different-Phenotype (%),[3],75% and 92%
same,Population Apoptotic (%),[4],17% and 10%
same,Population Fragmented Nuclei (%),[4],40% and 25%
same,Population Healthy Nuclei (%),[4],33% and 40%
same,Population Hoechst High Intensity Objects (%),[4],14% and 9%
same,Population Membrane Permeable-Phenotype (%),[4],8% and 2%
same,Population Mitochondria Different-Phenotype (%),[4],2% and 0%
same,Population Mitotic Cells (%),[4],82% and 89%
same,Population Normal (%),[4],85% and 90%
same,Population Pyknosed Nuclei (%),[4],26% and 33%
same,Population Tubulin-Different-Phenotype (%),[4],61% and 82%
same,Population Apoptotic (%),[5],75% and 60%
same,Population Healthy Nuclei (%),[5],39% and 76%
same,Population Hoechst High Intensity Objects (%),[5],0%
same,Population Membrane Permeable-Phenotype (%),[5],3% and 1%
same,Population Mitochondria Different-Phenotype (%),[5],0% and 1%
same,Population Mitotic Cells (%),[5],25% and 39%
same,Population Normal (%),[5],100% and 99%
same,Population Pyknosed Nuclei (%),[5],5% and 8%
same,Population Tubulin-Different-Phenotype (%),[5],71% and 89%
same,Population Apoptotic (%),[6],18% and 14%
same,Population Fragmented Nuclei (%),[6],36% and 26%
same,Population Healthy Nuclei (%),[6],38% and 47%
same,Population Hoechst High Intensity Objects (%),[6],13% and 10%
same,Population Membrane Permeable-Phenotype (%),[6],9% and 1%
same,Population Mitochondria Different-Phenotype (%),[6],4% and 0%
same,Population Mitotic Cells (%),[6],81% and 85%
same,Population Normal (%),[6],86% and 89%
same,Population Pyknosed Nuclei (%),[6],25%
same,Population Tubulin-Different-Phenotype (%),[6],53% and 79%
